Experiment [1] can be described thus: Inhibition of binding of biotinylated chicken galectin-8N to surface immobilized asialofetuin by solid phase assay. On the set-up: species or system Gallus gallus. In outline:
(§1)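 Asialofetuin was adsorbed to microtiter wells at a constant coating amount, and its N-glycans served as ligand. Biotinylated lectin at a lectin-specific concentration was added with inhibitor. IC50 (mM) was normalized to lactose, and potency was expressed relative to free lactose. Assays were run in triplicate across up to five independent series.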

The nature of experiment [2]: Inhibition of binding of biotinylated Erythrina crista-galli agglutinin to surface immobilized asialofetuin by solid phase assay. In outline: (§2)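 Asialofetuin was adsorbed to microtiter wells at a constant coating amount, and its N-glycans served as ligand. Biotinylated lectin at a lectin-specific concentration was added with inhibitor. Assays were run in triplicate across up to five independent series.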

Experiment [3] can be described thus: Inhibition of binding of biotinylated Viscum album agglutinin to surface immobilized asialofetuin by solid phase assay. The procedure, abridged: as §1
In experiment [4] the target is T1, Galectin-3 (Gallus gallus, UniProt A4GTP0).
T1 sequence (A4GTP0 whole entry): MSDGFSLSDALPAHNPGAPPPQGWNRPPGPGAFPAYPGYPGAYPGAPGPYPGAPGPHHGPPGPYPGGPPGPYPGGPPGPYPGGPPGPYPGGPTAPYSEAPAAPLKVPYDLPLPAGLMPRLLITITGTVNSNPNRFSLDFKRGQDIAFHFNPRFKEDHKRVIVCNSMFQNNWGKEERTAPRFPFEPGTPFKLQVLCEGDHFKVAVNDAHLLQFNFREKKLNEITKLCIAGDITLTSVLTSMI
Kind of experiment: Inhibition of binding of biotinylated truncated chicken galectin-3 to surface immobilized asialofetuin by solid phase assay. The procedure, abridged: as §2

In experiment [5] the target is T1, Galectin-3. Kind of experiment: Inhibition of binding of biotinylated chicken galectin-3 to surface immobilized asialofetuin by solid phase assay. In outline:
as §2

The nature of experiment [6]: Inhibition of binding of biotinylated chicken galectin-8S to surface immobilized asialofetuin by solid phase assay. Also on record: species or system Gallus gallus. The procedure, abridged:
as §1

For experiment [7], the target named is T2, Beta-galactoside-binding lectin (Gallus gallus, UniProt P07583).
T2 sequence (P07583 whole entry): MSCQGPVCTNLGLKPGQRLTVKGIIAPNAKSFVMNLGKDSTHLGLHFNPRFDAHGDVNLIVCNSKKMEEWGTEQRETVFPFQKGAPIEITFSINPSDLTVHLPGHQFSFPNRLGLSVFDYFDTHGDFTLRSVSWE
Kind of experiment: Inhibition of binding of biotinylated chicken galectin-1B to surface immobilized asialofetuin by solid phase assay. The procedure, abridged: as §1

The test system of experiment [8] is CHO. Kind of experiment: Inhibition of binding of biotinylated chicken galectin-8S to CHO cells at 1 mM by cytofluorometry. Format: cell-based. Conditions: Gallus gallus. The procedure, abridged:
(§3)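 Labeled lectin, with or without inhibitor, was incubated with aliquots of cell suspensions from the same passage: human SW480 colon adenocarcinoma cells for Erythrina agglutinin, CHO cells for the galectins. Binding was quantified by cytofluorometry as % positive cells and mean fluorescence intensity. Readings were normalized between a lectin-only control (100%) and a no-lectin background (0%). Runs were done in triplicate across at least three independent series.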

The target in experiment [9] is T3, Galectin-3 (Gallus gallus) (UniProt A4GTP0).
T3 sequence (whole entry): T1 sequence (A4GTP0 whole entry)
Kind of experiment: (§4) Inhibition of binding of biotinylated truncated chicken galectin-3 to CHO cells at 2 mM by cytofluorometry. In kind it is cell-based. In outline:
as §3

Experiment [10] is described as follows: Inhibition of binding of biotinylated chicken galectin-2 to surface immobilized asialofetuin by solid phase assay. Also on record: species or system Gallus gallus. In outline: as §1
Experiment [11] in a line: Inhibition of binding of biotinylated chicken galectin-8S to surface immobilized asialofetuin by solid phase assay relative to free lactose. Also on record: species or system Gallus gallus. The procedure, abridged: as §1
A short description of experiment [12]: Inhibition of binding of biotinylated chicken galectin-8L to surface immobilized asialofetuin by solid phase assay. On the set-up: species or system Gallus gallus. In outline:
as §1

A short description of experiment [13]: Inhibition of binding of biotinylated chicken galectin-1A to surface immobilized asialofetuin by solid phase assay. On the set-up: species or system Gallus gallus. The procedure, abridged:
as §1

The target of experiment [14] is T3, Galectin-3 (Gallus gallus). Kind of experiment: (§5) Inhibition of binding of biotinylated chicken galectin-3 to CHO cells at 1 mM by cytofluorometry. Format: cell-based. In outline: as §3
For experiment [15], the system named is SW480. Kind of experiment: Inhibition of binding of biotinylated Erythrina crista-galli agglutinin to SW480 cells at 0.2 mM by cytofluorometry. In kind it is cell-based. In outline: as §3
Experiment [16] can be described thus: Inhibition of binding of biotinylated Viscum album agglutinin to surface immobilized asialofetuin by solid phase assay relative to free lactose. In outline: as §2
A short description of experiment [17]: Inhibition of binding of biotinylated chicken galectin-1A to surface immobilized asialofetuin by solid phase assay relative to free lactose. On the set-up: species or system Gallus gallus. The procedure, abridged: as §1
Experiment [18] concerns the target T2, Beta-galactoside-binding lectin. Kind of experiment: Inhibition of binding of biotinylated chicken galectin-1B to surface immobilized asialofetuin by solid phase assay relative to free lactose. The procedure, abridged:
as §1

Experiment [19] can be described thus: Inhibition of binding of biotinylated Erythrina crista-galli agglutinin to surface immobilized asialofetuin by solid phase assay relative to free lactose. In outline:
as §1

For experiment [20], the target named is T1, Galectin-3. Kind of experiment: Inhibition of binding of biotinylated chicken galectin-3 to surface immobilized asialofetuin by solid phase assay relative to free lactose. The procedure, abridged:
as §1

Experiment [21] is described as follows: Inhibition of binding of biotinylated chicken galectin-8L to surface immobilized asialofetuin by solid phase assay relative to free lactose. On the set-up: species or system Gallus gallus. In outline: as §2
Experiment [22] addresses T1, Galectin-3. Kind of experiment: Inhibition of binding of biotinylated truncated chicken galectin-3 to surface immobilized asialofetuin by solid phase assay relative to free lactose. The procedure, abridged: as §2
Experiment [23] can be described thus: Inhibition of binding of biotinylated chicken galectin-8N to surface immobilized asialofetuin by solid phase assay relative to free lactose. On the set-up: species or system Gallus gallus. In outline: as §1
Experiment [24] is described as follows: Inhibition of binding of biotinylated chicken galectin-2 to surface immobilized asialofetuin by solid phase assay relative to free lactose. Also on record: species or system Gallus gallus. The procedure, abridged:
as §1

The target in experiment [25] is T3, Galectin-3 (Gallus gallus). Particulars: CHO, 0.25 mM.
For experiment [26], the target named is Galectin-3 (Gallus gallus) (UniProt A4GTP0). The experiment is described as §4. In kind it is cell-based. The procedure, abridged: as §3
This is another data set of the same source.

Experiment [27] has the same target. The description is as §5. Format: cell-based. In outline: as §3
This is another data set of the same source.

Broadly, the IC50 is the midpoint of a concentration-inhibition curve. A higher IC50 goes with weaker potency in that assay. The inhibition is the relative decrease from the control value, in per cent. Read a low inhibition as a response near the control.

For `O=C(/C=C/C(=O)N[C@@H]1O[C@H](CO)[C@@H](O[C@@H]2O[C@H](CO)[C@H](O)[C@H](O)[C@H]2O)[C@H](O)[C@H]1O)N[C@@H]1O[C@H](CO)[C@@H](O[C@@H]2O[C@H](CO)[C@H](O)[C@H](O)[C@H]2O)[C@H](O)[C@H]1O`, the IC50 amounted to 800 µM in experiment [1]; 1200 µM in [2]; 550 µM in experiment [3]; 4200 µM in experiment [4]; 600 µM in experiment [5]; 2500 µM in experiment [6]. Besides, the IC50 in experiment [7] was 1300 µM; in experiment [10], 1400 µM; in [11], 700 µM; in experiment [12], 4500 µM; in experiment [13], 360 µM. For the same molecule, the inhibition in experiment [8] is 70%; in [9], 47%; in [14], 45%; in experiment [15], 89%.
In the case of `C=CC[C@@H]1O[C@@H](C(=O)NCc2ccc(CNC(=O)[C@H]3O[C@H](CC=C)[C@H](OCc4ccccc4)[C@@H](OCc4ccccc4)[C@@H]3OCc3cn([C@@H]4O[C@H](CO)[C@@H](O[C@@H]5O[C@H](CO)[C@H](O)[C@H](O)[C@H]5O)[C@H](O)[C@H]4O)nn3)cc2)[C@H](OCc2cn([C@@H]3O[C@H](CO)[C@@H](O[C@@H]4O[C@H](CO)[C@H](O)[C@H](O)[C@H]4O)[C@H](O)[C@H]3O)nn2)[C@@H](OCc2ccccc2)[C@@H]1OCc1ccccc1`, the IC50 in experiment [1] amounted to 400 µM; in experiment [2], 1300 µM; in experiment [3], 1300 µM; in [4] it was 5000 µM; in experiment [5] it was 14 µM; in [6], 3000 µM. Besides, the IC50 amounted to 460 µM in experiment [7]; 650 µM in experiment [10]; 600 µM in experiment [11]; 2400 µM in [12]; 1400 µM in experiment [13]; 2100 µM in experiment [21]. The same molecule had an IC50 in [22] of 900 µM. The relative potency in [16] is 0.5; in experiment [17], 0.5; in experiment [18], 8.7; in experiment [19] it was 0.8; in experiment [20], 78.6; in experiment [23] it was 4. This molecule also returned a relative potency in experiment [24] of 9.2.
Turning to `OC[C@H]1O[C@@H](O[C@H]2[C@H](O)[C@@H](O)[C@H](n3cc(-c4ccc(-c5cn([C@@H]6O[C@H](CO)[C@@H](O[C@@H]7O[C@H](CO)[C@H](O)[C@H](O)[C@H]7O)[C@H](O)[C@H]6O)nn5)cc4)nn3)O[C@@H]2CO)[C@H](O)[C@@H](O)[C@H]1O`, the concentration for half-maximal inhibition (IC50) in experiment [1] turned out to be 500 µM; in experiment [2], 600 µM; in experiment [3], 130 µM; in experiment [4], 3100 µM; in experiment [5] it was 70 µM; in experiment [6], 700 µM. Also, the IC50 stood at 1500 µM in experiment [7]; 1200 µM in [10]; 2600 µM in [11]; 1800 µM in experiment [12]; 220 µM in experiment [13]; 2800 µM in experiment [21]. Besides, the IC50 in experiment [22] was found to be 1500 µM. For the same molecule, the inhibition in [25] was determined as 39%; in experiment [8] it was 34%; in experiment [9] it was 44%; in experiment [15], 85%. Besides, the relative potency in experiment [16] is 4.6; in experiment [17] it was 2.3; in experiment [18], 2.7; in [19], 1.8; in experiment [20], 15.7; in [23] it was 3.2. Further, the relative potency in [24] turned out to be 5.
As to “LACTOSE, ANHYDROUS [listing 1 of 2 here]”, the inhibition came out at 39% in experiment [8], 67% in experiment [26], 75% in [27] and 86% in [15].
In the case of “LACTOSE, ANHYDROUS [listing 2 of 2 here]”, the IC50 in [1] came out at 1600 µM; in [3] it was 600 µM; in [6] it was 1800 µM; in experiment [10] it was 6000 µM; in [12] it was 5000 µM; in [13], 500 µM.
As for `O=C1NCc2ccc(cc2)CNC(=O)[C@@H]2O[C@@H](C/C=C/C[C@H]3O[C@H]1[C@@H](OCc1cn([C@@H]4O[C@H](CO)[C@@H](O[C@@H]5O[C@H](CO)[C@H](O)[C@H](O)[C@H]5O)[C@H](O)[C@H]4O)nn1)[C@H](OCc1ccccc1)[C@H]3OCc1ccccc1)[C@@H](OCc1ccccc1)[C@H](OCc1ccccc1)[C@H]2OCc1cn([C@@H]2O[C@H](CO)[C@@H](O[C@@H]3O[C@H](CO)[C@H](O)[C@H](O)[C@H]3O)[C@H](O)[C@H]2O)nn1`, the IC50 in experiment [1] came to 300 µM; in [2], 800 µM; in experiment [3], 240 µM; in [4] it was 5300 µM; in experiment [5], 80 µM; in experiment [6], 400 µM. For the same molecule, the IC50 in [7] was found to be 600 µM; in experiment [10], 700 µM; in experiment [11] it was 4500 µM; in [12], 600 µM; in experiment [13] it was 1600 µM; in experiment [21], 8300 µM. Besides, the IC50 in experiment [22] was 800 µM. The relative potency in experiment [16] is 2.5; in [17], 0.3; in [18], 6.7; in experiment [19], 1.4; in experiment [20], 13.8; in experiment [23], 5.3. The molecule also came in with a relative potency in experiment [24] of 8.6. Besides, the inhibition in experiment [15] worked out at 88%.

These data come from ChEMBL document CHEMBL2202999, “Synthesis of bivalent lactosides and their activity as sensors for differences between lectins in inter- and intrafamily comparisons” (Bioorg Med Chem Lett, 2012).
